Experimental data: PMC4561207 (Child's nervous system : ChNS : official journal of the …, 2015)

What was measured:
[1] = test system: Plasma VEGF, bFGF, endostatin and IL8 and urine MMPs; assay: Pharmacodynamic biomarkers in plasma and urine; type: in vivo, human; conditions: baseline vs day 7–14 of cycle 1, or baseline vs end of cycle 2
Outline: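 Plasma VEGF, bFGF, endostatin and IL8 and urine MMPs were measured by human immunoassays before course 1, once on days 7–14 of course 1, at each MRI scan, and at discontinuation or completion. The fold change was calculated as the later-timepoint value divided by the earlier-timepoint value.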

[2] = test system: progressive glioblastoma multiforme; conditions: adults, therapy initiated at 45mg; cited from earlier work
[3] = adults treated with a 5 mg flat dose; cited from earlier work
[4] = pediatric MTD of 12mg/m^2/day; cited from earlier work

Structure (SMILES): COc1cc2c(Oc3ccc4[nH]c(C)cc4c3F)ncnc2cc1OCCCN1CCCC1 [cediranib, Cediranib]
- changes in MMP-9, MMP-9 Dimers or MMP-9/NGAL [1]: No significant changes
- 6-month progression-free survival [2]: 26%
- radiographic response, patients [2]: 57%
- steady-state systemic exposure (AUC) [3]: 226 ng·h/mL
- median AUC(0-inf) [4]: 900 ng·h/mL
- median Cmax [4]: 67 ng/mL
